According to ChEMBL document CHEMBL4732120, “Discovery of novel PARP/PI3K dual inhibitors with high efficiency against BRCA-proficient triple negative breast cancer” (Eur J Med Chem, 2021):
pIC50: −log10 of the molar value.

How the values were obtained:
[1] = Elimination half life in dog liver microsomes measured after 1 hr; type: ADME, Canis lupus familiaris, Microsome; conditions: read-out: beta t1/2
Outline: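 Compound incubated 1 h with mouse, rat, dog, monkey or human liver microsomes. Derived values were the elimination rate constant k, the elimination half-life T1/2 and the intrinsic clearance CLint.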

[2] = target: Poly [ADP-ribose] polymerase 2 (Homo sapiens, UniProt Q9UGN5); assay: Inhibition of PARP2 (unknown origin)
[3] = target: T1, Phosphatidylinositol 4,5-bisphosphate 3-kinase catalytic subunit delta isoform (Homo sapiens, UniProt O00329); assay: Inhibition of PI3Kdelta (unknown origin)
T1 sequence (O00329 whole entry): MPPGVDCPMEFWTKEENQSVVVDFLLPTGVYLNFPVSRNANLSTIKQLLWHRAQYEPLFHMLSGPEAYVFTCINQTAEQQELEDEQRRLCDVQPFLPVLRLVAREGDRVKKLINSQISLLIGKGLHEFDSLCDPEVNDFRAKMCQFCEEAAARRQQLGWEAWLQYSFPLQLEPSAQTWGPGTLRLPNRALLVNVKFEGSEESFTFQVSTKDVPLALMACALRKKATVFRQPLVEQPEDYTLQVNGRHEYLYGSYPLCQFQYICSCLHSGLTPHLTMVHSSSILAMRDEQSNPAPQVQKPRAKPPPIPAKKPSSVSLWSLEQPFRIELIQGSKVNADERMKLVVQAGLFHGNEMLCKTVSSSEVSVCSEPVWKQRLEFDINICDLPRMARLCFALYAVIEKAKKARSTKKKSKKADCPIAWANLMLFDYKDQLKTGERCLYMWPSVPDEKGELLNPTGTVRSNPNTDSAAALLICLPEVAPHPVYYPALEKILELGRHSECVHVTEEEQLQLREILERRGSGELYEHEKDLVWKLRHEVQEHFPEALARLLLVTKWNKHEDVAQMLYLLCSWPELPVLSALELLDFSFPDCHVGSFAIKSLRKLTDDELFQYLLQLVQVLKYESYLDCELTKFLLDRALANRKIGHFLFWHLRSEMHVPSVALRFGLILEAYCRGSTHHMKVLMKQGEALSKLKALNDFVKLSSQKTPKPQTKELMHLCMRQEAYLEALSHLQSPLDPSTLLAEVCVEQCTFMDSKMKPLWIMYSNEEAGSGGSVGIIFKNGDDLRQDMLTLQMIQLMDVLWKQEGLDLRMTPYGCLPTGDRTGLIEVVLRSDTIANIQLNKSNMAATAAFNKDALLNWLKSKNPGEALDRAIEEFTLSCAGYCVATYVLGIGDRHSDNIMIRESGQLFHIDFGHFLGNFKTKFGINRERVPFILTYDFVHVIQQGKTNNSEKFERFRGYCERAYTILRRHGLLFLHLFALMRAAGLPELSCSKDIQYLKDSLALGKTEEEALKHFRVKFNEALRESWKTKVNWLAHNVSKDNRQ

[4] = target: Phosphatidylinositol 4,5-bisphosphate 3-kinase catalytic subunit beta isoform (Homo sapiens, UniProt P42338); assay: Inhibition of PI3Kbeta (unknown origin)
[5] = Toxicity in Sprague-Dawley rat assessed as change in body weight at 1000 mg/kg, po administered as single dose measured during adaptation period (reference value: 258 +/- 13 g); type: organism-based; conditions: in vivo
[6] = target: Phosphatidylinositol 4,5-bisphosphate 3-kinase catalytic subunit alpha isoform (Homo sapiens, UniProt P42336); assay: Inhibition of PI3Kalpha (unknown origin)
Outline: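 PARP-1 and PI3Kα enzyme inhibition. IC50 taken from dose-response curves and given as mean ± SD of three independent experiments.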

[7] = Toxicity in […] cells xenografted BALB/c mouse assessed as mortality at 50 mg/kg, ip administered every two days for 34 days; type: organism-based; conditions: in vivo, 816 h, time 34 day

Poly [ADP-ribose] polymerase 2, sequence (Q9UGN5 whole entry, canonical isoform): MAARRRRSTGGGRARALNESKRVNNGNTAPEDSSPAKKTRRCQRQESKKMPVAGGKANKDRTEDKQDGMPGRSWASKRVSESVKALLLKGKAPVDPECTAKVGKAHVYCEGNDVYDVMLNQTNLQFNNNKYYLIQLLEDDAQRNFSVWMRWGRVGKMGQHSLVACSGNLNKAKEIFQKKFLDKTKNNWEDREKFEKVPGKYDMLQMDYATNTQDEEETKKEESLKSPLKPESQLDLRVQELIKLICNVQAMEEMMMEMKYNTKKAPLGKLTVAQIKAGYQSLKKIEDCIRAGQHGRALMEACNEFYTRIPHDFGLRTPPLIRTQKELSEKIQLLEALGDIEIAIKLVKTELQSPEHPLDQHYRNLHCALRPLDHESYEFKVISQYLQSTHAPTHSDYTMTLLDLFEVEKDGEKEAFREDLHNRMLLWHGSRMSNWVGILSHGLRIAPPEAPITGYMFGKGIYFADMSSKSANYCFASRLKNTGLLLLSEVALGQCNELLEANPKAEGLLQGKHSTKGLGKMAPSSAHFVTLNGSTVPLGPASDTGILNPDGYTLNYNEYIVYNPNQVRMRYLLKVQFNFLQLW
Phosphatidylinositol 4,5-bisphosphate 3-kinase catalytic subunit beta isoform, sequence (P42338 whole entry, canonical isoform): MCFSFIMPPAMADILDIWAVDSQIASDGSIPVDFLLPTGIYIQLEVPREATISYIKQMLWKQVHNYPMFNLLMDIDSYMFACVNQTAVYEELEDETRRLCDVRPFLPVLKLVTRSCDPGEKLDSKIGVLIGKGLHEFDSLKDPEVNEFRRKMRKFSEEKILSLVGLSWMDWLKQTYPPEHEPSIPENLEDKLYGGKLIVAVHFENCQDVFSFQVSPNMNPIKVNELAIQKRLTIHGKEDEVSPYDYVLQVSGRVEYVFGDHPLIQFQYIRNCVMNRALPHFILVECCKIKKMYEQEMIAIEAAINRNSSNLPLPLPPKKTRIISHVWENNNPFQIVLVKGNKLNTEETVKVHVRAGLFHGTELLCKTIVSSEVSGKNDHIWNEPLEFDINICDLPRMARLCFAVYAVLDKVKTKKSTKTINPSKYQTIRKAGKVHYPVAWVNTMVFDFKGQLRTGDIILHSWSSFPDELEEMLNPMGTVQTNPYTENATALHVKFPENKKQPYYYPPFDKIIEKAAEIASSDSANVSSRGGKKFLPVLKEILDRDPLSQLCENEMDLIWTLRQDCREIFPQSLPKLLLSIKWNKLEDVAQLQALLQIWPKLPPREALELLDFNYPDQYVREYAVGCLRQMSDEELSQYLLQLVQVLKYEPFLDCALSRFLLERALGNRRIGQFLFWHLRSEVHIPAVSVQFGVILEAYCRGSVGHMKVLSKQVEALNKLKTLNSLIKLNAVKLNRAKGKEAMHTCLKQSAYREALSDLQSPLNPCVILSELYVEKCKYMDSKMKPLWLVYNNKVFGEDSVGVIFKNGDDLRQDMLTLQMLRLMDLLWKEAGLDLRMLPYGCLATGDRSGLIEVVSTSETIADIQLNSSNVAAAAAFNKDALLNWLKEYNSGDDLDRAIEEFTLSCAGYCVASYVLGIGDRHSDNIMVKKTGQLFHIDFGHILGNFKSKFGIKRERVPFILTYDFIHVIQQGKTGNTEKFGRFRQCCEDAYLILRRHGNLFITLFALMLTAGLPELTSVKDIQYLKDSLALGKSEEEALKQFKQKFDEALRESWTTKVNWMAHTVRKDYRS
Phosphatidylinositol 4,5-bisphosphate 3-kinase catalytic subunit alpha isoform, sequence (P42336 whole entry, canonical isoform): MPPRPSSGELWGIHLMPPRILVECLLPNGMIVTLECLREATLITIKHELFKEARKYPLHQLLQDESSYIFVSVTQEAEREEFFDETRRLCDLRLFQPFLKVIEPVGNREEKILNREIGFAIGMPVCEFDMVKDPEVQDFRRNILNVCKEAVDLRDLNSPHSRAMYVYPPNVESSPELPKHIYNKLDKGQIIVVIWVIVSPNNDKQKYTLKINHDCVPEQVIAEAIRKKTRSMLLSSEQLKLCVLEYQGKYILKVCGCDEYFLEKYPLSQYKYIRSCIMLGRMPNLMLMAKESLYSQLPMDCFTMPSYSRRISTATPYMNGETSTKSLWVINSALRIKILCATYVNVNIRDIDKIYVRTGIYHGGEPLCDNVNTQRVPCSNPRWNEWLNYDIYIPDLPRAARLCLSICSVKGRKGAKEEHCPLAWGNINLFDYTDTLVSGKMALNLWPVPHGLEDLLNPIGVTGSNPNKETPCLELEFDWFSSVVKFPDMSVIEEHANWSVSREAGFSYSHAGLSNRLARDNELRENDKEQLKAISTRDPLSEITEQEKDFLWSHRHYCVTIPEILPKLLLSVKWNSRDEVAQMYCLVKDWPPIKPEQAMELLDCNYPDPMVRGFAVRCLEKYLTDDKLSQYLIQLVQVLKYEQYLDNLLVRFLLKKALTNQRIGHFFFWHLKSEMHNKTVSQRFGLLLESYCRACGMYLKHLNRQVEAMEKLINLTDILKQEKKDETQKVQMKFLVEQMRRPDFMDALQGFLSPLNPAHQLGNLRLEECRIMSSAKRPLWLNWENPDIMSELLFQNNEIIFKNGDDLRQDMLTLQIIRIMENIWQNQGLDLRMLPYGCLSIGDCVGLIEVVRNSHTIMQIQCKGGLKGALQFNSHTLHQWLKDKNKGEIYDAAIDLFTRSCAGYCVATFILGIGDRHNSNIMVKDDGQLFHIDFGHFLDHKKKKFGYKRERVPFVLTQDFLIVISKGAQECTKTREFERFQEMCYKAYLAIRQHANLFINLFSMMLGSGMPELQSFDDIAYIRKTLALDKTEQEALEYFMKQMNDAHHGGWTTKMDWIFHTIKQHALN

Work on NC(=O)c1cccc2cc(C(=O)N3CCN(c4nc(-c5cnc(NC(=O)CN6CCOCC6)cc5C(F)(F)F)nc(N5CCOCC5)n4)CC3)oc12 yielded a half-life [1] of 47.3 min, a pIC50 [2] of 8.21 and a pIC50 [3] of 6.71. It also gave a pIC50 [4] of 6.42, an Activity [5] of 256 g and a pIC50 [6] of 7.19. For the same compound, the Activity [7] was “Non-Toxic”.
